T cell HTS: T cell immune modulators affecting CD8 T cell-vesicle binding | response (vesicle binding), % at 7 µM | 0.068% of 330,000 active | 2C CD8+ T cell-vesicle binding, flow cytometry; stronger effect = lower value | AID 2052;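 active means response, share of CD8 T cells binding vesicles, and their 90th percentile fluorescence all below set limits, cut at about 80% in these data, passing the limit was not always enough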;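 further: values below 100% mean blocked vesicle binding to the CD8+ T cells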
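Assay system: 2C TCR transgenic mouse naive CD8+ T cells, MACS-purified | Read-out: CD8+ gate FL2 mean fluorescence as % of same-row positive control | Signal: High-throughput flow cytometry with anti-B7-1 and anti-CD8 staining | Timing: Binding step 1.5 h, 37 °C, antibody labelling 20 min, ice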
CHT allo act: allosteric activators of human choline transporter CHT. 0.49% of 310,000 active. Q9GZV3. CHT-expressing cells, membrane potential dye, choline EC20; stronger effect = higher value; LV-AA mutant CHT in HEK293 cells. B-score at 10 µM;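 active means initial fluorescence not abnormally high and integrated response B-score, plate-corrected, over 3 SD above library mean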
p-CIP stab down: p/CIP protein destabilization. F442A p/CIP-EGFP cells, EGFP fluorescence, 16 h. decrease of EGFP signal, % at 10 µM. 0.01% of 290,000 active. AID 1984;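 active means EGFP signal decrease of at least 30% at 10 µM or well 3 SD below plate mean, unless failing retest; inactive means the rest, including hits failing retest or dose response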
CHT block: inhibitors of human choline transporter CHT. B-score at 10 µM. AID 488975. 0.86% of 310,000 active. Q9GZV3. CHT-expressing cells, membrane potential dye, choline response; stronger effect = lower value;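 active means B-score over 3 SD under the library average, and starting fluorescence ratio not unusually high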;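 further: choline stimulus applied at its EC90 after an EC20 pre-addition; B-score computed on integrated fluorescence ratio after choline addition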
Pemphigus Ab inh: human desmoglein-3 autoantibody binding inhibition; P32926; DSG3-coupled beads, scFv-anti-DSG3-GFP binding, flow cytometry; stronger effect = lower value; binding (percent of control), % at 10 µM; 0.48% of 310,000 active; AID 588358;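 active means binding more than 3 SD below its plate's average and above zero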;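 further: hits lower antibody fragment binding to DSG3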
Target sequence (P32926 whole entry, looked up, the tested form may be a part): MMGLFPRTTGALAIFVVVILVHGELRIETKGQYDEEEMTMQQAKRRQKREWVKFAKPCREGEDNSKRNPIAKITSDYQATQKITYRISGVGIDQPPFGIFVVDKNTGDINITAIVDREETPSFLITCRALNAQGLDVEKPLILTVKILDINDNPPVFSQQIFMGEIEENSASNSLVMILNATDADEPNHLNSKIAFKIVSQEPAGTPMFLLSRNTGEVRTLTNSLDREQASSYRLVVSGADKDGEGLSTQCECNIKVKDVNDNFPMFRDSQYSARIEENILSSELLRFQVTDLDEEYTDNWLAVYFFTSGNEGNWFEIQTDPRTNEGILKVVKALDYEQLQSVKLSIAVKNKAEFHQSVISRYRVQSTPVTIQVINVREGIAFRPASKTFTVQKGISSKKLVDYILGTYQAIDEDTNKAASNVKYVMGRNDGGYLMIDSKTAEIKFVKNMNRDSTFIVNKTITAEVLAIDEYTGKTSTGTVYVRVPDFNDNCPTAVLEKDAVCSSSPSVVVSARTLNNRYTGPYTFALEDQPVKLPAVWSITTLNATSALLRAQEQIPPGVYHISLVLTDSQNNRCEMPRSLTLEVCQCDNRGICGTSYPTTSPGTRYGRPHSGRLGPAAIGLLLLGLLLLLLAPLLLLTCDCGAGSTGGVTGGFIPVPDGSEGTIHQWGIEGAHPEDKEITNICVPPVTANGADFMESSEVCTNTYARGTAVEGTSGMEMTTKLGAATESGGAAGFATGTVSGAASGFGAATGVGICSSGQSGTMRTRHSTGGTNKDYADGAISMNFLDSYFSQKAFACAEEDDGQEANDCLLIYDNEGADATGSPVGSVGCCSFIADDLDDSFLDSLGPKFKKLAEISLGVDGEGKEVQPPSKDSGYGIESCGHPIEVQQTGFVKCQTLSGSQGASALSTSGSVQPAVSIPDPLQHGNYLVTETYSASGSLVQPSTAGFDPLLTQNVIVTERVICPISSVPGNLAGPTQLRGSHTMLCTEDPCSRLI
GPR7 antagonist: human neuropeptides B/W receptor 1 antagonism; 1.1% of 290,000 active; GPR7-expressing cells, fluorescence antagonist assay; P48145; AID 1861; inhibition, % at 4.4 µM; in the data active means inhibition above about 16%, passing the limit was not always enough;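 further: cells stimulated with the agonist NPW; 0% = agonist with vehicle and 100% = vehicle without agonist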
GPR7 antag cf: human GPR7 antagonism, confirmation assay; inhibition, % at 4.4 µM; 52% of 2,400 active; shares compounds with GPR7 antagonist; GPR7-expressing cells, calcium fluorescence antagonist mode; in the data active means inhibition above about 24%;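 further: stimulated with the GPR7 agonist NPW; 0% = agonist plus vehicle and 100% = vehicle alone without agonist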
MCHR1 antagonist: MCHR1 (human) antagonism in GPR7 counter-screen; shares compounds with GPR7 antagonist; inhibition, % at 4.4 µM; AID 2148; MCHR1-expressing cells, fluorescence antagonist assay; 62% of 2,400 active; in the data active means inhibition above about 22%;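 further: 0% = vehicle with agonist and 100% = vehicle without agonist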
Starred values were filed as active, the others as inactive; i = inactive; x = not tested or not shown. Hits are enriched below; roughly 2.3% of the tested compounds scored in any of these assays.

SMILES | T cell HTS | CHT allo act | p-CIP stab down | CHT block | Pemphigus Ab inh | GPR7 antagonist | GPR7 antag cf | MCHR1 antagonist
O=C(COC(=O)c1ccccn1)NCc1ccccc1Cl | 172 | i | -6 | i | 73 | 24* | 1 | 15
CC(C)(C)c1ccc(OCCOc2ccc(C(C)(C)C)cc2NC=O)c(NC=O)c1 | 237 | i | -4 | i | 107 | 19* | 29* | 72*
CC(C)NC(=O)c1cc(-c2ccc3c(c2)OCO3)on1 | 148 | i | -7 | i | 107 | 44* | 0 | 12
CC1CN(CC(O)COC(c2ccc(Cl)cc2)c2ccc(Cl)cc2)CC(C)O1 (centres undefined) | 354 | i | 1 | i | 107 | 21* | 9 | 40*
Cc1ccc(-c2cc(C(=O)N/N=C/c3c[nH]c4ccccc34)[nH]n2)cc1 | x | x | -8 | x | 109 | 34* | 18 | 35*
COC(=O)CSc1nc(N)c(C#N)c(CC(C)C)c1C#N | 603 | i | -4 | i | 92 | 26* | 9 | 13
NC(=Nc1ccccc1)Nc1ccccc1 | 265 | i | -2 | i | 116 | 101* | 98* | 108*
O=C(O)/C=C/C(=O)Nc1ccc(C(=O)c2ccccc2)cc1 | 560 | i | -1 | i | 100 | 1 | x | x
CC(C)N1CC(C(=O)Nc2ccc(Cl)cc2Cl)CC1=O (centres undefined) | x | x | x | x | 99 | x | x | x
Cn1c(-c2ccccc2)c(C=O)c2ccccc21 | 626 | i | -10 | i | 99 | -2 | x | x
CCn1c(SCc2cccc(OC)c2)nc2ccccc2c1=O | 242 | i | -16 | i | 97 | -5 | x | x
O=S1(=O)CCN2C(Cc3ccc(SC(F)F)cc3)=CSC2=N1 | 191 | i | -17 | i | 107 | 24* | 17 | 12
COc1ccc(CNC(=O)O[C@]23C[C@H]4C(=O)N(c5ccccc5)C(=O)[C@H]4C[C@@]2(O)CN(S(=O)(=O)c2ccc(C)cc2)C3)cc1OC | x | x | x | x | 113 | x | x | x
COc1cccc(C2c3[nH]c4ccccc4c3CCN2Cc2cccn2-c2ncccn2)c1 (centres undefined) | 512 | i | -20 | i | 104 | 16 | x | x
CC(C)N(C(=O)Cn1c(-c2ccccc2Cl)nc2ccccc21)c1ccccc1 | 108 | i | -1 | i | 99 | 9 | x | x
O=C1c2ccccc2CCC12OC2c1ccncc1 (centres undefined) | x | x | x | x | 111 | x | x | x
CC1=C(C(=O)N(C)C)CC(CC(=O)NC2CCCCC2)C(=O)N1CCC1=CCCCC1 (centres undefined) | x | x | x | x | 103 | x | x | x
Cc1ccc2c(c1)N(C(=O)CCC(=O)N1CCN(c3ccccn3)CC1)CC(C)O2 (centres undefined) | 556 | i | 0 | i | 77 | 31* | 6 | 5
C[C@@H]1CN([C@@H](C)CO)C(=O)CCCn2cc(nn2)CO[C@H]1CN(C)S(=O)(=O)c1ccc2ccccc2c1 | x | x | x | x | 93 | x | x | x
O=C(c1csc2c1CCCC2)N1CCN(c2ccccc2)CC1 | 270 | i | -7 | i | 104 | 35* | 24 | 12
O=C(c1cc(-c2cccnc2)nc2ccccc12)N1CCCc2ccccc21 | 383 | i | 0 | i | 93 | 24* | 5 | 23*
O=C(CCc1c[nH]c2ccccc12)N1CCN(S(=O)(=O)c2ccc([N+](=O)[O-])cc2)CC1 | x | x | x | x | 95 | x | x | x
CCN1/C(=C/C=C/c2oc3ccc4ccccc4c3[n+]2CC)Oc2ccc3ccccc3c21 | i | i | -667 | i | x | 45* | 55* | 58*
CC(=O)Nc1ccc2c(c1)C(N1CC3CCC(CC3)C1)c1ccccc1-2 (centres undefined) | x | x | x | x | 102 | x | x | x
O=C(NC(Cc1ccccc1)C(=O)N1CCN(S(=O)(=O)c2ccccc2)CC1)c1ccccc1 (centres undefined) | 596 | i | -11 | i | 127 | 22* | -8 | 4
SMILES | T cell HTS | CHT allo act | p-CIP stab down | CHT block | Pemphigus Ab inh | GPR7 antagonist | GPR7 antag cf | MCHR1 antagonist
C=CCN1CC(c2nc3ccccc3n2CCOc2ccccc2)CC1=O (centres undefined) | 210 | i | -14 | i | 101 | 33* | 2 | 7
CC1=C(C(=O)N2CCOCC2)CC(CC(=O)NCCCCc2ccccc2)C(=O)N1Cc1ccc(C(C)(C)C)cc1 (centres undefined) | x | x | x | x | 98 | x | x | x
Cc1ccc(NCc2nnc(SCC(=O)OC3CCCCC3)o2)c(C)c1 | 244 | i | 12 | i | x | 28* | 23 | 23*
Clc1cccc(CN2CCc3c([nH]c4ccccc34)C2)c1Cl | 442 | i | 3 | i | 103 | 50* | 47* | 29*
Cc1ccc(NC(=O)CCn2c(=S)oc3ccccc32)cc1 | 262 | i | -4 | i | 86 | -14 | x | x
COc1ccccc1-c1noc2c1C(=O)NCC2 | x | x | x | x | 100 | x | x | x
CCCSC(=O)N(CC)CC(=O)Nc1c(CC)cccc1CC | 575 | i | -7 | i | 106 | 26* | 26* | 22*
COc1ccc(N(CC(=O)NCc2ccc(Cl)cc2)S(=O)(=O)c2ccccc2[N+](=O)[O-])c(OC)c1 | 187 | i | -5 | i | 93 | 37* | 34* | 38*
c1ccc2c(c1)C1=NCCN1c1ccccc1-2 | x | x | x | x | 100 | x | x | x
C[C@H]1CN([C@@H](C)CO)C(=O)CCCn2nncc2CO[C@H]1CN(C)S(=O)(=O)c1ccc2ccccc2c1 | x | x | x | x | 102 | x | x | x
COc1ccc(N2CCOCC2)c(NC(=O)c2ccc(Br)o2)c1 | 193 | i | -3 | i | 109 | -15 | x | x
COc1cccc(Nc2ncnc3sc(C)cc23)c1 | 108 | i | -8 | i | x | 30* | -17 | 11
C=CCc1cccc([C@@H]2[C@@H](C)CC[C@H]3C(=O)N4[C@@H](c5cc(OC)c(OC)c(OC)c5)c5[nH]c6ccccc6c5C[C@H]4C(=O)N23)c1 | x | i | 0 | i | x | 33* | 8 | 6
CC1=C(C(=O)N(C)C)CC(CC(=O)NC(c2ccccc2)c2ccccc2)C(=O)N1Cc1ccc(F)cc1 (centres undefined) | x | x | x | x | 100 | x | x | x
Cn1c(N)c(C(=O)COC(=O)/C=C/c2ccc(S(=O)(=O)N3CCOCC3)cc2)c(=O)n(C)c1=O | 181 | i | -6 | i | 91 | 24* | 2 | 11
Cc1ccc(-n2c(SCC(=O)N3CCCCC3)nc(O)c(Cc3ccccc3)c2=O)cc1 | 343 | i | -5 | i | x | 25* | 10 | 4
O=C(COc1ccc([N+](=O)[O-])cc1)NCCC1=CCCCC1 | 58 | i | -10 | i | 117 | 29* | 31* | 16
